Data published in ChEMBL document CHEMBL1287747, “Highly active antimycobacterial derivatives of benzoxazine” (2010).
≈ marks a conversion by molar mass, not a printed value.

Key:
Type in all cases: functional
Mycobacterium kansasii [1] = experiment: Antimycobacterial activity against Mycobacterium kansasii CNCTC My 235/80 after 21 days by microdilution method; conditions: CNCTC My 235/80, 504 h
Method in brief: (§1)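 Strains from the Czech National Collection of Type Cultures, tested by dilution micromethod in Šula semisynthetic medium. Incubated at 37 °C and read at 14 and 21 days. MIC is the lowest concentration inhibiting growth.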

Mycobacterium kansasii [2] = experiment: Antimycobacterial activity against Mycobacterium kansasii CNCTC My 235/80 after 14 days by microdilution method; conditions: CNCTC My 235/80, 336 h; method in brief: as §1
[3] = system: Mycobacterium tuberculosis; experiment: Antimycobacterial activity against Mycobacterium tuberculosis CNCTC My 331/88 after 14 days by microdilution method; conditions: CNCTC My 331/88, 336 h; method in brief: as §1
Mycobacterium avium [4] = experiment: Antimycobacterial activity against Mycobacterium avium CNCTC My 330/88 after 14 days by microdilution method; conditions: CNCTC My 330/88, 336 h; method in brief: as §1
Mycobacterium kansasii [5] = experiment: Antimycobacterial activity against Mycobacterium kansasii 6509/96 after 14 days by microdilution method; conditions: 6509/96, 336 h
Method in brief: (§2)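 Clinical isolate that, unlike the standard strain, is not isoniazid-resistant. Tested by dilution micromethod in Šula semisynthetic medium, with compounds added in DMSO at final 1000 down to 0.25 µmol/L in twofold steps. Löwenstein-Jensen plate used as inoculum sterility and growth control. Incubated at 37 °C and read at 14 and 21 days. MIC is the lowest concentration inhibiting growth.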

Mycobacterium avium [6] = experiment: Antimycobacterial activity against Mycobacterium avium CNCTC My 330/88 after 21 days by microdilution method; conditions: CNCTC My 330/88, 504 h; method in brief: as §1
[7] = system: Mycobacterium tuberculosis; experiment: Antimycobacterial activity against Mycobacterium tuberculosis CNCTC My 331/88 after 21 days by microdilution method; conditions: CNCTC My 331/88, 504 h; method in brief: as §1
Mycobacterium kansasii [8] = experiment: Antimycobacterial activity against Mycobacterium kansasii 6509/96 after 21 days by microdilution method; conditions: 6509/96, 504 h; method in brief: as §2

Row | SMILES | MIC (Mycobacterium kansasii [1]) | MIC (Mycobacterium kansasii [2]) | MIC [3] | MIC (Mycobacterium avium [4]) | MIC (Mycobacterium kansasii [5]) | MIC (Mycobacterium avium [6]) | MIC [7] | MIC (Mycobacterium kansasii [8])
1 | CC(C)c1ccc(-n2c(=S)oc3ccc(F)cc3c2=S)cc1 | 8 µM (≈ 2.65 µg/mL) | 4 µM (≈ 1.33 µg/mL) | 0.25 µM (≈ 0.0829 µg/mL) | 0.5 µM (≈ 0.166 µg/mL) | 2 µM (≈ 0.663 µg/mL) | 1 µM (≈ 0.331 µg/mL) | 0.5 µM (≈ 0.166 µg/mL) | 4 µM (≈ 1.33 µg/mL)
2 | Cc1ccc(-n2c(=O)oc3ccc(Br)cc3c2=O)cc1 | 62 µM (≈ 20.6 µg/mL) |  | 16 µM (≈ 5.31 µg/mL) | 31 µM (≈ 10.3 µg/mL) |  | 31 µM (≈ 10.3 µg/mL) | 16 µM (≈ 5.31 µg/mL) | 
3 | Cc1ccc(-n2c(=O)oc3ccc(Br)cc3c2=S)cc1 | 4 µM (≈ 1.39 µg/mL) | 2 µM (≈ 0.696 µg/mL) | 0.5 µM (≈ 0.174 µg/mL) | 32 µM (≈ 11.1 µg/mL) | 2 µM (≈ 0.696 µg/mL) | 32 µM (≈ 11.1 µg/mL) | 1 µM (≈ 0.348 µg/mL) | 4 µM (≈ 1.39 µg/mL)
4 | CCC(C)c1ccc(-n2c(=S)oc3ccc(F)cc3c2=S)cc1 (stereo not drawn) | 4 µM (≈ 1.38 µg/mL) | 2 µM (≈ 0.691 µg/mL) | 0.25 µM (≈ 0.0864 µg/mL) | 0.5 µM (≈ 0.173 µg/mL) | 2 µM (≈ 0.691 µg/mL) | 1 µM (≈ 0.345 µg/mL) | 0.25 µM (≈ 0.0864 µg/mL) | 4 µM (≈ 1.38 µg/mL)
5 | CCc1ccc(-n2c(=O)oc3ccc(Br)cc3c2=O)cc1 | 16 µM (≈ 5.54 µg/mL) | 8 µM (≈ 2.77 µg/mL) | 8 µM (≈ 2.77 µg/mL) | 32 µM (≈ 11.1 µg/mL) | 16 µM (≈ 5.54 µg/mL) | 32 µM (≈ 11.1 µg/mL) | 8 µM (≈ 2.77 µg/mL) | 16 µM (≈ 5.54 µg/mL)
6 | CCc1ccc(-n2c(=O)oc3ccc(Cl)cc3c2=O)cc1 | 16 µM (≈ 4.83 µg/mL) | 16 µM (≈ 4.83 µg/mL) | 8 µM (≈ 2.41 µg/mL) | 16 µM (≈ 4.83 µg/mL) | 16 µM (≈ 4.83 µg/mL) | 32 µM (≈ 9.66 µg/mL) | 16 µM (≈ 4.83 µg/mL) | 16 µM (≈ 4.83 µg/mL)
7 | CCc1ccc(-n2c(=O)oc3cc(Cl)ccc3c2=O)cc1 | 16 µM (≈ 4.83 µg/mL) | 16 µM (≈ 4.83 µg/mL) | 8 µM (≈ 2.41 µg/mL) | 8 µM (≈ 2.41 µg/mL) | 16 µM (≈ 4.83 µg/mL) | 16 µM (≈ 4.83 µg/mL) | 8 µM (≈ 2.41 µg/mL) | 16 µM (≈ 4.83 µg/mL)
8 | CCC(C)c1ccc(-n2c(=S)oc3cc(C)ccc3c2=S)cc1 (stereo not drawn) | 2 µM (≈ 0.683 µg/mL) | 2 µM (≈ 0.683 µg/mL) | 0.25 µM (≈ 0.0854 µg/mL) | 0.25 µM (≈ 0.0854 µg/mL) | 0.5 µM (≈ 0.171 µg/mL) | 0.5 µM (≈ 0.171 µg/mL) | 0.5 µM (≈ 0.171 µg/mL) | 1 µM (≈ 0.342 µg/mL)
9 | CC(C)(C)c1ccc(-n2c(=S)oc3ccc(Cl)cc3c2=S)cc1 | 8 µM (≈ 2.9 µg/mL) | 8 µM (≈ 2.9 µg/mL) | 0.25 µM (≈ 0.0905 µg/mL) | 1 µM (≈ 0.362 µg/mL) | 8 µM (≈ 2.9 µg/mL) | 2 µM (≈ 0.724 µg/mL) | 0.5 µM (≈ 0.181 µg/mL) | 8 µM (≈ 2.9 µg/mL)
10 | Cc1ccc2c(=S)n(-c3ccc(C(C)(C)C)cc3)c(=S)oc2c1 | 2 µM (≈ 0.683 µg/mL) | 2 µM (≈ 0.683 µg/mL) | 0.25 µM (≈ 0.0854 µg/mL) | 0.5 µM (≈ 0.171 µg/mL) | 1 µM (≈ 0.342 µg/mL) | 1 µM (≈ 0.342 µg/mL) | 0.5 µM (≈ 0.171 µg/mL) | 2 µM (≈ 0.683 µg/mL)
11 | CC(C)c1ccc(-n2c(=O)oc3ccc(F)cc3c2=O)cc1 | 8 µM (≈ 2.39 µg/mL) | 8 µM (≈ 2.39 µg/mL) | 8 µM (≈ 2.39 µg/mL) | 8 µM (≈ 2.39 µg/mL) | 8 µM (≈ 2.39 µg/mL) | 16 µM (≈ 4.79 µg/mL) | 8 µM (≈ 2.39 µg/mL) | 16 µM (≈ 4.79 µg/mL)
12 | Cc1ccc2c(=O)n(-c3ccc(C(C)C)cc3)c(=O)oc2c1 |  |  |  |  | 32 µM (≈ 9.45 µg/mL) |  |  | 
13 | CCC(C)c1ccc(-n2c(=O)oc3ccc(F)cc3c2=O)cc1 (stereo not drawn) | 8 µM (≈ 2.51 µg/mL) | 8 µM (≈ 2.51 µg/mL) | 8 µM (≈ 2.51 µg/mL) | 8 µM (≈ 2.51 µg/mL) | 4 µM (≈ 1.25 µg/mL) | 8 µM (≈ 2.51 µg/mL) | 8 µM (≈ 2.51 µg/mL) | 8 µM (≈ 2.51 µg/mL)
14 | CCC(C)c1ccc(-n2c(=O)oc3cc(C)ccc3c2=O)cc1 (stereo not drawn) |  |  |  |  | 32 µM (≈ 9.9 µg/mL) |  |  | 
15 | CCCCc1ccc(-n2c(=O)oc3ccc(Cl)cc3c2=O)cc1 | 8 µM (≈ 2.64 µg/mL) | 8 µM (≈ 2.64 µg/mL) | 16 µM (≈ 5.28 µg/mL) | 16 µM (≈ 5.28 µg/mL) | 8 µM (≈ 2.64 µg/mL) | 16 µM (≈ 5.28 µg/mL) | 16 µM (≈ 5.28 µg/mL) | 16 µM (≈ 5.28 µg/mL)
